Experimental data: ChEMBL document CHEMBL4765317, “Novel bacterial topoisomerase inhibitors derived from isomannide” (Eur J Med Chem, 2020)
In brackets after ≈: the same amount, converted by molar mass.

Key:
[1] = molecular target: CYP2B6 (Homo sapiens, UniProt P20813); assay: Inhibition of human liver microsome CYP2B6 at 10 uM in presence of NADPH incubated for 10 to 30 mins by LC-MS-MS analysis; format: ADME; conditions: human liver microsomes, time 10-30 min
[2] = test system: Staphylococcus aureus; assay: Antibacterial activity against Staphylococcus aureus ATCC 29213 assessed as reduction in bacterial growth by CLSI based broth microdilution method; format: functional
[3] = molecular target: T1, CYP3A4 (Homo sapiens, UniProt P08684); assay: Residual activity of human liver microsome CYP3A4 at 1 uM in presence of NADPH incubated for 10 to 30 mins by LC-MS-MS analysis; conditions: human liver microsomes
[4] = test system: Staphylococcus aureus; assay: Antibacterial activity against methicillin-resistant Staphylococcus aureus DRL-3161 assessed as reduction in bacterial growth by CLSI based broth microdilution method; format: functional
[5] = Cytotoxicity against human HepaRG assessed as reduction in cell viability at 10 uM incubated for 24 hrs by Cell-Titer Glo assay; format: cell-based; conditions: HepaRG cells, read-out: INH
Summary of the method: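 ATP-based viability read-out in HepaRG cells over a five-point concentration series (0.01, 0.1, 1, 10, 100 µM). Results are given as % cytotoxicity at each concentration.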

[6] = molecular target: KCNQ1 (Homo sapiens, UniProt P51787); assay: Inhibition of recombinant human KCNQ1 expressed in CHO-K1 cells at 3 uM by automated Qpatch clamp assay relative to control; format: ADME, cell-based; conditions: CHO-K1 cells expressing recombinant human KCNQ1
Summary of the method: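 KCNQ1/hminK current recorded in duplicate on an automated QPatch HT at 3, 30 and 100 µM, from a 30 mM DMSO stock. Records were filtered for seal quality, seal drop and current amplitude. Peak outward current was evoked by a step to 60 mV. Block is the test-compound amplitude divided by control, where control is the mean over 15 s at the end of the control period. Chromanol 293B was the positive control.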

[7] = molecular target: T1, CYP3A4; assay: Residual activity of human liver microsome CYP3A4 at 0.3 uM in presence of NADPH incubated for 10 to 30 mins by LC-MS-MS analysis; conditions: human liver microsomes
[8] = test system: Streptococcus pneumoniae; assay: Antibacterial activity against penicillin-susceptible Streptococcus pneumoniae LSI-4234 assessed as reduction in bacterial growth by CLSI based broth microdilution method; format: functional
[9] = molecular target: Voltage-gated inwardly rectifying potassium channel KCNH2 (Homo sapiens, UniProt Q12809); assay: Inhibition of human ERG
[10] = molecular target: T1, CYP3A4; assay: Residual activity of human liver microsome CYP3A4 at 0.1 uM in presence of NADPH incubated for 10 to 30 mins by LC-MS-MS analysis; conditions: human liver microsomes
[11] = molecular target: CYP2C9 (Homo sapiens, UniProt P11712); assay: Inhibition of human liver microsome CYP2C9 at 10 uM in presence of NADPH incubated for 10 to 30 mins by LC-MS-MS analysis; format: ADME; conditions: human liver microsomes, time 10-30 min
[12] = test system: Staphylococcus aureus; assay: Antibacterial activity against Staphylococcus aureus 3527 assessed as reduction in bacterial growth by CLSI based broth microdilution method; format: functional
Summary of the method: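 Host is a multidrug-resistant MRSA clinical isolate (formerly 1095), the parent of an isogenic D83N gyrase mutant. MIC was read by CLSI broth microdilution and reported in µg/mL.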

[13] = test system: Staphylococcus aureus; assay: Antibacterial activity against cystic fibrosis patient isolate Staphylococcus aureus assessed as reduction in bacterial growth by CLSI based broth microdilution method; format: functional
[14] = Aqueous solubility of compound at 100 uM incubated for 90 mins by LC-MS/MS analysis; format: physicochemical; conditions: buffer
Summary of the method: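 Kinetic solubility measured in buffered aqueous solution at pH 7.4.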

[15] = molecular target: Sodium-dependent noradrenaline transporter (Homo sapiens) (UniProt P23975); assay: Inhibition of recombinant human full length Norepinephrine transporter expressed in dog MDCK cells at 100 uM in presence of [125I]-RTI-55 incubated for 180 mins by scintillation counting method relative to control; format: cell-based; conditions: CHO-K1
Summary of the method: (§1)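 Off-target screen against a panel of 44 receptors, enzymes and transporters, run in duplicate at a single 100 µM concentration. Results are given as % inhibition. No concentration-response follow-up was done.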

[16] = molecular target: 5-hydroxytryptamine receptor 2B (Homo sapiens) (UniProt P41595); assay: Inhibition of recombinant human full length 5HT2B expressed in CHO-K1 cells at 100 uM incubated for 30 mins by TR-FRET assay relative to control; format: cell-based; summary of the method: as §1
[17] = molecular target: T2, Nav1.5 (late current) (Homo sapiens, UniProt Q14524); assay: Inhibition of recombinant human Nav1.5 late expressed in human HEK293 cells at 100 uM in presence of ATXII by automated Qpatch clamp assay relative to control; format: ADME, cell-based; conditions: HEK293 cells expressing recombinant human Nav1.5
Summary of the method: (§2)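 Part of an eight-assay CiPA panel run on a QPatch HT automated patch clamp at 3, 30 and 100 µM, in duplicate. The test compound came from a 30 mM DMSO stock. Data were filtered for seal quality, seal drop and current amplitude, and reported as mean percent inhibition.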

[18] = test system: Enterococcus faecium; assay: Antibacterial activity against Vancomycin-resistant Enterococcus faecium LSI-3340 assessed as reduction in bacterial growth by CLSI based broth microdilution method; format: functional
[19] = molecular target: T1, CYP3A4; assay: Inhibition of human liver microsome CYP3A4 at 10 uM in presence of NADPH incubated for 10 to 30 mins by LC-MS-MS analysis; values are per cent of control; conditions: human liver microsomes
[20] = molecular target: Cytochrome P450 3A4 (Homo sapiens, UniProt P08684); assay: Inhibition of human liver microsome CYP3A4 in presence of NADPH incubated for 10 to 30 mins by LC-MS-MS analysis; format: ADME, microsomes
[21] = Metabolic stability in human liver microsomes assessed as half life at 10 uM incubated for 5 mins followed by NADPH addition and measured upto 60 mins by LC-MS analysis; format: ADME, Microsome; conditions: time 65 min
[22] = molecular target: Sodium channel protein type 5 subunit alpha (Homo sapiens, UniProt Q14524); assay: Activation of recombinant human Nav1.5 late expressed in human HEK293 cells assessed as activation of late current at 30 uM by automated Qpatch clamp assay relative to control; format: ADME, cell-based; conditions: hek293, 30 µM
Summary of the method: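 Part of an eight-assay CiPA panel run in duplicate on an automated QPatch HT patch-clamp system at 3, 30 and 100 µM. Test compound came from a 30 mM DMSO stock. Records were filtered for seal quality, seal drop and current amplitude, and mean percent values are reported.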

[23] = test system: Streptococcus pneumoniae; assay: Antibacterial activity against penicillin-resistant Streptococcus pneumoniae LSI-4246 assessed as reduction in bacterial growth by CLSI based broth microdilution method; format: functional
[24] = test system: Staphylococcus aureus; assay: Antibacterial activity against Staphylococcus aureus USA300 assessed as reduction in bacterial growth by CLSI based broth microdilution method; format: functional
[25] = molecular target: T2, Nav1.5 (late current); assay: Inhibition of recombinant human Nav1.5 late expressed in human HEK293 cells late at 3 uM in presence of ATXII by automated Qpatch clamp assay relative to control; format: ADME, cell-based; conditions: HEK293 cells expressing recombinant human Nav1.5; summary of the method: as §2
[26] = test system: Enterococcus faecium; assay: Antibacterial activity against Vancomycin-susceptible Enterococcus faecium DRL-4193 assessed as reduction in bacterial growth by CLSI based broth microdilution method; format: functional

T1 sequence (P08684 whole entry): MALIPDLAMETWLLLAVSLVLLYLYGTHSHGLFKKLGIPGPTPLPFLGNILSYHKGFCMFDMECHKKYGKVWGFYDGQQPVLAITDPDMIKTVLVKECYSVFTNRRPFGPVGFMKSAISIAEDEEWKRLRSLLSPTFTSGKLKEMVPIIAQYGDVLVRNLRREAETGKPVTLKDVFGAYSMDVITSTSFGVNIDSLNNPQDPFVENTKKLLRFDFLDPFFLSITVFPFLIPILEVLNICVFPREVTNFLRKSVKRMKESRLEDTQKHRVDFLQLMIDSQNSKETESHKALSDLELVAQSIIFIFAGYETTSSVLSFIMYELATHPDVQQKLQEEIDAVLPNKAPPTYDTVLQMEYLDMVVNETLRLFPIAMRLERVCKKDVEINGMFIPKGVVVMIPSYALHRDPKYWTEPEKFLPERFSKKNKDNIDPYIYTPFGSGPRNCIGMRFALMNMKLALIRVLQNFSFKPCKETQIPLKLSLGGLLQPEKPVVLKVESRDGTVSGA
T2 sequence (Q14524 whole entry): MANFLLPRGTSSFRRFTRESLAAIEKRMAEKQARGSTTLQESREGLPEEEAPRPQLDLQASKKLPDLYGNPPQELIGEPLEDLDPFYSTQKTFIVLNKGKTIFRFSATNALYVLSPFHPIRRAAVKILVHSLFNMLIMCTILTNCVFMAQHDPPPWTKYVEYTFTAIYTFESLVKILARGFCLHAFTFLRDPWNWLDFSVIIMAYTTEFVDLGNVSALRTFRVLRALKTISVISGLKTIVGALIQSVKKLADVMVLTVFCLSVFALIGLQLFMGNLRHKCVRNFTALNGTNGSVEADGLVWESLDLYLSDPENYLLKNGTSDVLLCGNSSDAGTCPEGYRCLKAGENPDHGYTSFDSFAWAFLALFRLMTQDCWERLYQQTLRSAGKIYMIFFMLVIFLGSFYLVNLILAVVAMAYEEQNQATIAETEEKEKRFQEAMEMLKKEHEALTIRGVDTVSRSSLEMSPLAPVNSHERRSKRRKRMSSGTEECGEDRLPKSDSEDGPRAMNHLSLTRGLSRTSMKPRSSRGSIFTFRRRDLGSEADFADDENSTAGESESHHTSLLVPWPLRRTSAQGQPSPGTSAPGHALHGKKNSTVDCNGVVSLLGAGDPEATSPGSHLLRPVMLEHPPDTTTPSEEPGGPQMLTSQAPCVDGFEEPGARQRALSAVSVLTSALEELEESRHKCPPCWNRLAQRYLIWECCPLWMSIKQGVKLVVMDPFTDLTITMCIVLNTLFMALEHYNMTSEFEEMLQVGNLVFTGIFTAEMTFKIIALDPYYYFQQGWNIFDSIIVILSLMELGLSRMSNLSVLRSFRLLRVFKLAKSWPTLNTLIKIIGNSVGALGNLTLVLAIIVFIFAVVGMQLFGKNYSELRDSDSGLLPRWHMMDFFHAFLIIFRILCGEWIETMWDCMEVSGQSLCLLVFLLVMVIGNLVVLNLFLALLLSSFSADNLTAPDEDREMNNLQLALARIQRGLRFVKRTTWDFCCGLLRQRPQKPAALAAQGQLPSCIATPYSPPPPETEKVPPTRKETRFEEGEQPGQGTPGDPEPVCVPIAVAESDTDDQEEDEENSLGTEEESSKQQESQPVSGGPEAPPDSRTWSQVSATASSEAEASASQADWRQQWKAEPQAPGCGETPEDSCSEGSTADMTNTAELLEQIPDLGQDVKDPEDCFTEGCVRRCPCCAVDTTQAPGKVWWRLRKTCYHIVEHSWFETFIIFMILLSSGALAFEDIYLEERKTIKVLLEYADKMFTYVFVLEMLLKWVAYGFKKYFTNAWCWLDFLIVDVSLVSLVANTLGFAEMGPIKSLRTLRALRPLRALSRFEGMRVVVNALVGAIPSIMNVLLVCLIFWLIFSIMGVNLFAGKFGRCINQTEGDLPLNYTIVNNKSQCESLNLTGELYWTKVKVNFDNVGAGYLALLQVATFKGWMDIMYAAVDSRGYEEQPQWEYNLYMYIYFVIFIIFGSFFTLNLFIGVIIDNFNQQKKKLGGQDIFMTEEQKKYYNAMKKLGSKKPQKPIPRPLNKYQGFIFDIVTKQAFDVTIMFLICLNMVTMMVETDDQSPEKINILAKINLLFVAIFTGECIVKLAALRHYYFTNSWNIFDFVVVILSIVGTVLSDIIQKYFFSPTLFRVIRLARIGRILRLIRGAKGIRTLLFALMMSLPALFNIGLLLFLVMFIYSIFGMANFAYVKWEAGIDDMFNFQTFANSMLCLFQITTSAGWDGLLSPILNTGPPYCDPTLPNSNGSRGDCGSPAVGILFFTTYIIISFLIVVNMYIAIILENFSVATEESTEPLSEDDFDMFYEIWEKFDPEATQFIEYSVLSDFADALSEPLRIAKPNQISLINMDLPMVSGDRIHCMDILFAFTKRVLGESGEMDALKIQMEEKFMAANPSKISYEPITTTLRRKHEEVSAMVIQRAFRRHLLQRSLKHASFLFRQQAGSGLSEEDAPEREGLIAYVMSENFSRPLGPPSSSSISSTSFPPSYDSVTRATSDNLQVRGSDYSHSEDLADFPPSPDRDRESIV
Sodium channel protein type 5 subunit alpha, sequence (Q14524 whole entry): as above
Sodium-dependent noradrenaline transporter (Homo sapiens), sequence (P23975 whole entry): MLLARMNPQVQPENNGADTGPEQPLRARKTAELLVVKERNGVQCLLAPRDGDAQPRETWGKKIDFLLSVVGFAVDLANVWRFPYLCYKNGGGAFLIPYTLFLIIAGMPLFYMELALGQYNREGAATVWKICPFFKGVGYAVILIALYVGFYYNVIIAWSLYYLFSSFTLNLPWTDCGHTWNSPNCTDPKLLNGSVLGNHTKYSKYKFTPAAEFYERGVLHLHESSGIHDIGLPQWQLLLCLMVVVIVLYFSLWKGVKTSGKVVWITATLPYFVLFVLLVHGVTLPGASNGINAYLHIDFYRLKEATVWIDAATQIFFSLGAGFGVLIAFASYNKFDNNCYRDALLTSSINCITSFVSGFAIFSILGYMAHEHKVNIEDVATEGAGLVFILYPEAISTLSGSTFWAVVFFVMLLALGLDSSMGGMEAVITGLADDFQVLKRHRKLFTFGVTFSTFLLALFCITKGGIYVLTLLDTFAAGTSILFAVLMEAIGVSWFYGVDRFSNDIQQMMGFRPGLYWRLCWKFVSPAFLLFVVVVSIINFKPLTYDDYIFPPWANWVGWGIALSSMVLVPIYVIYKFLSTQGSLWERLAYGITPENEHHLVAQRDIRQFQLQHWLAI

COc1ccc2ncc(F)c(CC[C@@]3(O)CO[C@@H]4[C@@H](NCc5cc6c(cn5)OCCO6)CO[C@@H]43)c2n1 gave an inhibition at 10 µM [1] of under 50%, an MIC [2] of 1 µg/mL (≈ 2.01 µM) and a residual activity at 1 µM [3] of 60.4%. It also gave an MIC [4] of 1 µg/mL (≈ 2.01 µM), a cytotoxicity at 24 h, 10 µM [5] of 8% and an inhibition at 3 µM [6] of -2.9%. It also gave a residual activity at 0.3 µM [7] of 89.9%, an MIC [8] of at most 0.12 µg/mL and an IC50 [9] of 66 µM. The residual activity at 0.1 µM [10] was 97%, the inhibition at 10 µM [11] was under 50% and the MIC [12] was 2 µg/mL (≈ 4.01 µM). For the same molecule, the MIC [13] was 2 µg/mL (≈ 4.01 µM), the solubility at […], 100 µM [14] was 76.2 µM (≈ 38 µg/mL) and the inhibition [15] was 68%. For the same molecule, the inhibition [16] was 95%, the inhibition at 100 µM [17] was 50.9% and the MIC [18] was 0.25 µg/mL (≈ 0.501 µM). It also gave a residual activity at 10 µM [19] of 49.5%, an IC50 [20] of over 10 µM and a half-life at 10 µM [21] of 6 min. It also gave an Activity [22] of 7.7%, an MIC [23] of at most 0.12 µg/mL and an MIC [24] of 2 µg/mL (≈ 4.01 µM). The inhibition at 3 µM [25] was 4.3% and the MIC [26] was 2 µg/mL (≈ 4.01 µM).
